How the values were obtained:
Assay type in all cases: biochemical
VHR = VHR (Homo sapiens, UniProt P51452); assay: PTP activity assay with pNPP, VHR
In short: (§1)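 Reactions started by adding enzyme to mixtures with various pNPP and test-compound concentrations. Rates were fitted with an enzyme-kinetics model for Ki.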

CD45 = molecular target: T1, CD45 (Homo sapiens, UniProt P08575); assay: PTP activity assay with pNPP, CD45
T1 sequence (P08575 26-1306): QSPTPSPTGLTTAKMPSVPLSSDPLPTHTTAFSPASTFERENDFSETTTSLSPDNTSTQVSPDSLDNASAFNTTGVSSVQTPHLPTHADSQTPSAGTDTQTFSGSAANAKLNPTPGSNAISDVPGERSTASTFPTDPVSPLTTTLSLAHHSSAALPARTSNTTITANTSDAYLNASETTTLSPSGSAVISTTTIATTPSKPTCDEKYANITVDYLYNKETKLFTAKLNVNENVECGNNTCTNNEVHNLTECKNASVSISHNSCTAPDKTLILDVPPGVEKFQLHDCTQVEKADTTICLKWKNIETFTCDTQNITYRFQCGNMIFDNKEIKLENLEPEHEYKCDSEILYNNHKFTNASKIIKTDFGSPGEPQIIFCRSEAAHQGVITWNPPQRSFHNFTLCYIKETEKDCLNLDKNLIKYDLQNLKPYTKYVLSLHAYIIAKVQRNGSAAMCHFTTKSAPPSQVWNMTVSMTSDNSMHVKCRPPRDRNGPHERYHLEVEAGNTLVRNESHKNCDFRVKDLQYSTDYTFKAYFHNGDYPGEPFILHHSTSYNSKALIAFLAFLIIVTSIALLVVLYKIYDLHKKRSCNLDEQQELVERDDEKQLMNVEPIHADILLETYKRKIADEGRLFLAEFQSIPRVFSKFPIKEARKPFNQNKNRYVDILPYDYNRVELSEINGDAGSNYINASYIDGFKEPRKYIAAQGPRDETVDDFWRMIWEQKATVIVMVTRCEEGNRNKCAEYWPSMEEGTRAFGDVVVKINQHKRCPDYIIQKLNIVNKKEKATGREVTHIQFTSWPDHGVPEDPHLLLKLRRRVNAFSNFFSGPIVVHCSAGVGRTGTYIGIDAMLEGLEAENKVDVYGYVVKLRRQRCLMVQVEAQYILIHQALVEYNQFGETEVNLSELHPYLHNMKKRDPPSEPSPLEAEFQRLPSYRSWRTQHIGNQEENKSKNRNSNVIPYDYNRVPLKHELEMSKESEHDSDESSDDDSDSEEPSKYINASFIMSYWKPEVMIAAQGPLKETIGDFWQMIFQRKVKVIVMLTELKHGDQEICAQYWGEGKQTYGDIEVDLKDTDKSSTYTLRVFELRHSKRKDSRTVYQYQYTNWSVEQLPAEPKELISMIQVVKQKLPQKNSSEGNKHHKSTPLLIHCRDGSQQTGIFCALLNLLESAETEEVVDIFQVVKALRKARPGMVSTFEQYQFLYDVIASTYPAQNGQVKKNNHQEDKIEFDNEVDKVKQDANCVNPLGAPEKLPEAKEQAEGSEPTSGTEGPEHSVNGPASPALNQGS
In short: as §1

Lyp = molecular target: T2, Lyp (Homo sapiens, UniProt Q9Y2R2); assay: PTP activity assay with pNPP, Lyp
T2 sequence (Q9Y2R2 1-807): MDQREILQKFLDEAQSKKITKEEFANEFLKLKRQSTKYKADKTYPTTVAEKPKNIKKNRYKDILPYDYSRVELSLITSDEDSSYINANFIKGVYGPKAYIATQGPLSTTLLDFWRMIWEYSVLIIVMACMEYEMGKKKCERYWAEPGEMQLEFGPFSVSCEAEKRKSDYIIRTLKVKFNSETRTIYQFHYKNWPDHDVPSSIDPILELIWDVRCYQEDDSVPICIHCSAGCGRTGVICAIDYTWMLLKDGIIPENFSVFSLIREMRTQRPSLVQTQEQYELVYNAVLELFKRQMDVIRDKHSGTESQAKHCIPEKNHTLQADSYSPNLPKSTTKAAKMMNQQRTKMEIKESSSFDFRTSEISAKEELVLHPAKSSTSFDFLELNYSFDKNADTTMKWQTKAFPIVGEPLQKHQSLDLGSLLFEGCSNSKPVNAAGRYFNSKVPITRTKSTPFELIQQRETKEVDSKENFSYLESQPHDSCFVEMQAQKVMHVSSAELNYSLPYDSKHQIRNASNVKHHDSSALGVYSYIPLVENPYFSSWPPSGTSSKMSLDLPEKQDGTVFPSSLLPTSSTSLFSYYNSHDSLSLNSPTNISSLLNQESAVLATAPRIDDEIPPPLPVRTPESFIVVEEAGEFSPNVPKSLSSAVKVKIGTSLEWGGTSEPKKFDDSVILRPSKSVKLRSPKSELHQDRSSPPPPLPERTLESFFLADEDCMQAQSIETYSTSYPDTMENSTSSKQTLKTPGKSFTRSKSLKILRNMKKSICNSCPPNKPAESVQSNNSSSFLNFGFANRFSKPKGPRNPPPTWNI

SHP2 = molecular target: T3, SHP2 (Homo sapiens, UniProt Q06124); assay: PTP activity assay with pNPP, SHP2
T3 sequence (Q06124 1-593): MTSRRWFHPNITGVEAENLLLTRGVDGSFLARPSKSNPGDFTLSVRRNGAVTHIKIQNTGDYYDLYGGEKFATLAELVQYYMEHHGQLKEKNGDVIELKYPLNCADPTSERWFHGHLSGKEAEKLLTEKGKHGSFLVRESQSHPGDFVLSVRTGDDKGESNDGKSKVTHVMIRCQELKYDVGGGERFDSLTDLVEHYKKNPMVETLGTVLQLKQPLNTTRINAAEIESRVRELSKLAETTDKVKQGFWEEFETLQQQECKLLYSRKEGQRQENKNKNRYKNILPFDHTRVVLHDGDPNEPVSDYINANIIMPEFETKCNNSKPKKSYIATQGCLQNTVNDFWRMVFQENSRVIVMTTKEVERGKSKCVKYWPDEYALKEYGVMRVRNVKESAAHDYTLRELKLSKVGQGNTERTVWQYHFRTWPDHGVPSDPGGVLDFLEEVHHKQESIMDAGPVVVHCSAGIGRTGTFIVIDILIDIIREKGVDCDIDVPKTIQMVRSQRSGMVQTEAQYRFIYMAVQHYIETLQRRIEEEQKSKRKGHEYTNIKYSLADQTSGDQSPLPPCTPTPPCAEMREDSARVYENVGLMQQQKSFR
In short: as §1

LMWPTP = molecular target: T4, LMWPTP (Homo sapiens, UniProt P24666); assay: PTP activity assay with pNPP, LMWPTP
T4 sequence (P24666 1-158): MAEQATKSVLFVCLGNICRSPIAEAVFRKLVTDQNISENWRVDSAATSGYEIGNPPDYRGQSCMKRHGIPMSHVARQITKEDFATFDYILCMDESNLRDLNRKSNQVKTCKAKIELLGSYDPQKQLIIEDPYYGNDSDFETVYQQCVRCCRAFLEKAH
In short: as §1

FAP1 = FAP1 (Homo sapiens, UniProt Q12923); assay: PTP activity assay with pNPP, FAP1
In short: as §1

Measured: Ki

Sequence of FAP1 (Q12923 whole entry, species assumed): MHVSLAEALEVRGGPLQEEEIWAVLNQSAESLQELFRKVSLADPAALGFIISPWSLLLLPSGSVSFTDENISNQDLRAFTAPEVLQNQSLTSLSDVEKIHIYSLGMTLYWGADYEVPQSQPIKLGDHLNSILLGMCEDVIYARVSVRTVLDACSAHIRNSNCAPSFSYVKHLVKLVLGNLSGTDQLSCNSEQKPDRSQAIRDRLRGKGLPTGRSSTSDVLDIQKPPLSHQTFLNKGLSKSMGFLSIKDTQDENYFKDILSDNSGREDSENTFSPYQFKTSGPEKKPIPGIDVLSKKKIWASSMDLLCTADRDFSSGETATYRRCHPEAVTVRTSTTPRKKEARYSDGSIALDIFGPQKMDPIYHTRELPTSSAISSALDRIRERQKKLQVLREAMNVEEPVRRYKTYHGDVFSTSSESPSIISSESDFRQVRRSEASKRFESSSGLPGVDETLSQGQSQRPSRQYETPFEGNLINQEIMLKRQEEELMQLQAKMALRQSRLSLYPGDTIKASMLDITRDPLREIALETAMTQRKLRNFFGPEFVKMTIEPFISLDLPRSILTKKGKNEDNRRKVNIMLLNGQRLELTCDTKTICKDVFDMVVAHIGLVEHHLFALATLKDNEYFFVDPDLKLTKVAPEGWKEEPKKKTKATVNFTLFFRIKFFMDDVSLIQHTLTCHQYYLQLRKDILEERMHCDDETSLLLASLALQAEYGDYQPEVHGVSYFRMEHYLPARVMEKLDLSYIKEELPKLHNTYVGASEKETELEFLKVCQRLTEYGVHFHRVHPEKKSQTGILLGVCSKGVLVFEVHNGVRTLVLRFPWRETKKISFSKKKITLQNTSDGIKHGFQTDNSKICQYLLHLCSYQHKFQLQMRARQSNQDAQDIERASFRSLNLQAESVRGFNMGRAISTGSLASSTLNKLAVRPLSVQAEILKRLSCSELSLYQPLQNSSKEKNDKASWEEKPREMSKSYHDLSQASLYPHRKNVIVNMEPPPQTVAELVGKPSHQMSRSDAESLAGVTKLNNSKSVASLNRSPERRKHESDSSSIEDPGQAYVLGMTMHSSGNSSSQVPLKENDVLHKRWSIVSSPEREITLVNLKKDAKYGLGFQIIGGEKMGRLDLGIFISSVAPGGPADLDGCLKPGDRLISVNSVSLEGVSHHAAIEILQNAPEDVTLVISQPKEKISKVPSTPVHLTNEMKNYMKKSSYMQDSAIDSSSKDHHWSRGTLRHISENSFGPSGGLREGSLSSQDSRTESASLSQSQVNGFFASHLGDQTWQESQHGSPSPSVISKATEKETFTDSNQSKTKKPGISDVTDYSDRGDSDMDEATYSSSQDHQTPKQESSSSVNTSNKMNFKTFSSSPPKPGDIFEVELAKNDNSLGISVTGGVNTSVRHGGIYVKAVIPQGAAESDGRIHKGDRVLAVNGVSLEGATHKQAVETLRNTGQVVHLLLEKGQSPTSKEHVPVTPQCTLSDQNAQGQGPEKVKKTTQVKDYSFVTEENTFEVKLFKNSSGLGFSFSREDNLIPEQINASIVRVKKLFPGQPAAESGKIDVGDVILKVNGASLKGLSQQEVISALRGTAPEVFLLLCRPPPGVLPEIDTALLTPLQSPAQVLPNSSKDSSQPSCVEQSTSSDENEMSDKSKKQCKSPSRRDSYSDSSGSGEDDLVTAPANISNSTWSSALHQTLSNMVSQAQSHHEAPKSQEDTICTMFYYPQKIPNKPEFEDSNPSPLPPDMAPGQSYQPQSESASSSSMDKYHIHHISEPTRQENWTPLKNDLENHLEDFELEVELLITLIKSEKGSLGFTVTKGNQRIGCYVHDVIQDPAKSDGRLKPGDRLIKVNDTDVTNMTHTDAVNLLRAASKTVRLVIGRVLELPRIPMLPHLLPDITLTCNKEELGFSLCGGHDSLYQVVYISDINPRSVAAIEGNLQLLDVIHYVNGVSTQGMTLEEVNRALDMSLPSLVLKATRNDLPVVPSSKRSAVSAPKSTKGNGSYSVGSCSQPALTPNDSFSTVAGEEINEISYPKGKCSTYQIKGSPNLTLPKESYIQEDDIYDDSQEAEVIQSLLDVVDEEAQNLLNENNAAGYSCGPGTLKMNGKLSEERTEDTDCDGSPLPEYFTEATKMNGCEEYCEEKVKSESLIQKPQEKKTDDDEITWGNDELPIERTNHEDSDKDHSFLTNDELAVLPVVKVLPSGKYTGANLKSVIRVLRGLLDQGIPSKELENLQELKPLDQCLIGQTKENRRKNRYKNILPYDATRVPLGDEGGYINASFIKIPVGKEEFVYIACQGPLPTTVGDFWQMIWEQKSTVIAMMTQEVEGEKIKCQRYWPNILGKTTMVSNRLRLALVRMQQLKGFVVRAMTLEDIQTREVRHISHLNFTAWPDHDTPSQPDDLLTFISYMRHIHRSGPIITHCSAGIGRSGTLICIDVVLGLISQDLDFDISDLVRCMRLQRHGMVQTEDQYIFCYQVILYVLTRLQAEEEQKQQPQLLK
Sequence of VHR (P51452 whole entry, species assumed): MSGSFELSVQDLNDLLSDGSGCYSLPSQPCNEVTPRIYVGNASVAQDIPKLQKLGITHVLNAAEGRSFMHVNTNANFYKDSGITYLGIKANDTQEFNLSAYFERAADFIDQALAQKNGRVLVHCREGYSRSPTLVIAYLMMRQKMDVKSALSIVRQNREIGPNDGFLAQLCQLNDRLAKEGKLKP

CCc1ccc(C(=O)NCCCC[C@H](NC(=O)[C@H](Cc2ccc(C(F)(F)P(=O)(O)O)cc2)NC(=O)[C@H](Cc2ccccc2)NC(=O)CO[C@H]2C[C@@H](C)CC[C@@H]2C(C)C)C(N)=O)cc1 [Compound 8]
> 1000 nM: all assays above

From article PMC2741613 (Journal of the American Chemical Society, 2009)
